In ChEMBL document CHEMBL1821590, “Novel dihydropyrimidines and its pyrazole derivatives: synthesis and pharmacological screening” (Eur J Med Chem, 2011):
Converted amounts (≈) assume the structure as drawn.

Assays:
Type in all cases: functional
Aspergillus niger [1] = assay: Antimicrobial activity against Aspergillus niger at 50 ug/ml by paper disc method; details: read-out: IZ
Outline: (§1)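 Paper disc method against A. niger and C. albicans, with compounds at 25, 50 and 100 µg/mL. Amphotericin-B as standard.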

[2] = Antioxidant activity assessed as hydrogen peroxide scavenging activity after 10 mins
Outline: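 H2O2 (20 mM) in PBS pH 7.4. 1 mL of sample or ascorbic acid in methanol (12.5–100 µg/mL) added to 2 mL H2O2 solution. A230 read after 10 min. % inhibition = [1 − (Vt/Vc)] × 100. Triplicate, averaged. IC50 derived from % inhibition across concentrations.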

[3] = Antioxidant activity assessed as potassium ferricyanide ion reducing power after 20 mins
Outline: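 Oyaizu method. Samples or ascorbic acid in DMF (12.5–100 µg/mL) mixed with 0.2 M phosphate buffer pH 6.6 and 1% potassium ferricyanide, 20 min at 50 °C. 10% TCA added, centrifuged. Supernatant mixed with water and 0.1% FeCl3, read at 700 nm. % = [(Vt/Vc) − 1] × 100. IC50 derived.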

Candida albicans [4] = assay: Antimicrobial activity against Candida albicans at 25 ug/ml by paper disc method; details: read-out: IZ; outline: as §1
Bacillus subtilis [5] = assay: Antimicrobial activity against Bacillus subtilis at 100 ug/ml by agar plate diffusion technique; details: read-out: IZ
Outline: (§2)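 Agar plate diffusion against E. coli, P. aeruginosa, S. aureus and B. subtilis, with compounds at 25, 50 and 100 µg/mL. Streptomycin as standard.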

[6] = Antioxidant activity assessed as nitric oxide radical scavenging activity after 150 mins
Outline: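 10 mM sodium nitroprusside (4 mL), PBS pH 7.4 (1 mL) and sample or ascorbic acid in DMSO (1 mL, 12.5–100 µg/mL), incubated 150 min at 25 °C. Nitrite detected with sulphanilic acid (5 min) then naphthylethylenediamine (30 min, diffused light). Read at […]. Triplicate. % inhibition = [1 − (Vt/Vc)] × 100. IC50 derived from it.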

Candida albicans [7] = assay: Antimicrobial activity against Candida albicans at 100 ug/ml by paper disc method; details: read-out: IZ; outline: as §1
Pseudomonas aeruginosa [8] = assay: Antimicrobial activity against Pseudomonas aeruginosa at 100 ug/ml by agar plate diffusion technique; details: read-out: IZ; outline: as §2
Metaphire posthuma [9] = assay: Anthelmintic activity against Pheretima posthuma assessed as time taken for parasite death at 0.5% w/v
Outline: (§3)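 Earthworms (Pheretima posthuma, spelled Perituma posthuma in text) exposed to test compounds at 0.1, 0.2 and 0.5% w/v. Albendazole served as standard, with an untreated control. Paralysis was recorded as the time until worms became motionless, then time to death was recorded, in minutes. Each value is the mean of three determinations with S.D.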

Metaphire posthuma [10] = assay: Anthelmintic activity against Pheretima posthuma assessed as time taken for complete parasite paralysis at 0.1% w/v
Outline: (§4)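 Earthworms (Pheretima posthuma) exposed to test solutions at 0.1, 0.2 and 0.5% w/v; time in minutes to complete paralysis (worms motionless) recorded. Albendazole as standard. Mean of three determinations ± S.D.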

Bacillus subtilis [11] = assay: Antimicrobial activity against Bacillus subtilis at 50 ug/ml by agar plate diffusion technique; details: read-out: IZ; outline: as §2
Metaphire posthuma [12] = assay: Anthelmintic activity against Pheretima posthuma assessed as time taken for complete parasite paralysis at 0.2% w/v; outline: as §4
Metaphire posthuma [13] = assay: Anthelmintic activity against Pheretima posthuma assessed as time taken for complete parasite paralysis at 0.5% w/v; outline: as §4
Pseudomonas aeruginosa [14] = assay: Antimicrobial activity against Pseudomonas aeruginosa at 25 ug/ml by agar plate diffusion technique; details: read-out: IZ; outline: as §2
Candida albicans [15] = assay: Antimicrobial activity against Candida albicans at 50 ug/ml by paper disc method; details: read-out: IZ; outline: as §1
Pseudomonas aeruginosa [16] = assay: Antimicrobial activity against Pseudomonas aeruginosa at 50 ug/ml by agar plate diffusion technique; details: read-out: IZ; outline: as §2
[17] = Antiinflammatory activity assessed as inhibition of albumin denaturation at 100 ug/ml by UV-visible spectrophotometry
Outline: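 Compounds dissolved in minimal DMF, diluted in PBS pH 7.4 (final DMF <2.5%). 1 mL test solution (100 µg/mL) plus 1 mL 1% albumin in PBS, 15 min at 27 ± 1 °C, then heated 10 min at 60 ± 1 °C. After cooling, turbidity read at 660 nm. % inhibition = [(Vt/Vc) − 1] × 100 against a no-drug control. Triplicate, averaged. Diclofenac standard.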

Metaphire posthuma [18] = assay: Anthelmintic activity against Pheretima posthuma assessed as time taken for parasite death at 0.2% w/v; outline: as §3
Bacillus subtilis [19] = assay: Antimicrobial activity against Bacillus subtilis at 25 ug/ml by agar plate diffusion technique; details: read-out: IZ; outline: as §2
Aspergillus niger [20] = assay: Antimicrobial activity against Aspergillus niger at 25 ug/ml by paper disc method; details: read-out: IZ; outline: as §1
Metaphire posthuma [21] = assay: Anthelmintic activity against Pheretima posthuma assessed as time taken for parasite death at 0.1% w/v; outline: as §3
[22] = Antioxidant activity assessed as inhibition of lipid peroxidation using egg lecithin liposomes incubated for 1 hr
Outline: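 Egg lecithin (3 mg/mL, phosphate buffer pH 7.4) sonicated 10 min to form liposomes. Sample or ascorbic acid (12.5–100 µg/mL) added. Peroxidation induced with FeCl3 and L-ascorbic acid, 1 h at 37 °C. Stopped with HCl/TCA/TBA/BHA, boiled 15 min, centrifuged, supernatant read at 532 nm. Triplicate. % inhibition vs control. IC50 derived.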

Aspergillus niger [23] = assay: Antimicrobial activity against Aspergillus niger at 100 ug/ml by paper disc method; details: read-out: IZ; outline: as §1
Escherichia coli [24] = assay: Antimicrobial activity against Escherichia coli at 50 ug/ml by agar plate diffusion technique; details: read-out: IZ; outline: as §2
Escherichia coli [25] = assay: Antimicrobial activity against Escherichia coli at 25 ug/ml by agar plate diffusion technique; details: read-out: IZ; outline: as §2
Escherichia coli [26] = assay: Antimicrobial activity against Escherichia coli at 100 ug/ml by agar plate diffusion technique; details: read-out: IZ; outline: as §2

Row | SMILES | zone of inhibition at 50 µg/mL (Aspergillus niger [1]) | IC50 [2] | IC50 [3] | zone of inhibition at 25 µg/mL (Candida albicans [4]) | zone of inhibition at 100 µg/mL (Bacillus subtilis [5]) | IC50 [6] | zone of inhibition at 100 µg/mL (Candida albicans [7]) | zone of inhibition at 100 µg/mL (Pseudomonas aeruginosa [8]) | Time (Metaphire posthuma [9]) | Time (Metaphire posthuma [10]) | zone of inhibition at 50 µg/mL (Bacillus subtilis [11]) | Time (Metaphire posthuma [12]) | Time (Metaphire posthuma [13]) | zone of inhibition at 50 µg/mL (Candida albicans [15]) | inhibition [17] | Time (Metaphire posthuma [18]) | zone of inhibition at 25 µg/mL (Aspergillus niger [20]) | Time (Metaphire posthuma [21]) | IC50 [22] | zone of inhibition at 100 µg/mL (Aspergillus niger [23]) | other results
1 | COc1cccc(-c2nc(SC)n(C)c(=O)c2C#N)c1OC | 12 mm | 43 µg/mL (≈ 135 µM) | 54 µg/mL (≈ 170 µM) | 10.5 mm | 20.3 mm | 67 µg/mL (≈ 211 µM) | 19.5 mm | 9.93 mm | 56.08 min | 75.54 min | 14.4 mm | 57.18 min | 41.47 min | 13 mm | 38.2% | 60.44 min | 9.25 mm | 83.02 min | 48 µg/mL (≈ 151 µM) | 19.7 mm | zone of inhibition at 25 µg/mL (Pseudomonas aeruginosa [14]): 5.86 mm; zone of inhibition at 50 µg/mL (Pseudomonas aeruginosa [16]): 8.25 mm; zone of inhibition at 25 µg/mL (Bacillus subtilis [19]): 10.4 mm
2 | O=C(O)Cc1ccccc1Nc1c(Cl)cccc1Cl | – | – | – | – | – | – | – | – | – | – | – | – | – | – | 83.3% | – | – | – | – | – | –
3 | CN(C)c1ccc(-c2nc(NN)n(C)c(=O)c2C#N)cc1 | 9.48 mm | 66 µg/mL (≈ 232 µM) | 81 µg/mL (≈ 285 µM) | 9.14 mm | 14.5 mm | 69 µg/mL (≈ 243 µM) | 15.3 mm | 8.83 mm | 43.34 min | 28.25 min | 10.5 mm | 26.35 min | 25.64 min | 9 mm | 12.6% | 46.44 min | 7.14 mm | 54.22 min | 63 µg/mL (≈ 222 µM) | 15.8 mm | zone of inhibition at 50 µg/mL (Escherichia coli [24]): 7.82 mm; zone of inhibition at 25 µg/mL (Pseudomonas aeruginosa [14]): 5.78 mm; zone of inhibition at 25 µg/mL (Escherichia coli [25]): 5.74 mm; zone of inhibition at 50 µg/mL (Pseudomonas aeruginosa [16]): 6.27 mm; zone of inhibition at 100 µg/mL (Escherichia coli [26]): 8.28 mm; zone of inhibition at 25 µg/mL (Bacillus subtilis [19]): 8.1 mm
4 | O=C1O[C@H]([C@@H](O)CO)C(O)=C1O [ASCORBIC ACID] | – | 33 µg/mL (≈ 187 µM) | 31 µg/mL (≈ 176 µM) | – | – | 47 µg/mL (≈ 267 µM) | – | – | – | – | – | – | – | – | – | – | – | – | 26 µg/mL (≈ 148 µM) | – | –
5 | Cn1c(NN)nc(-c2cccc(O)c2O)c(C#N)c1=O | 8.44 mm | 29 µg/mL (≈ 106 µM) | 34 µg/mL (≈ 124 µM) | 9.35 mm | 22.1 mm | 44 µg/mL (≈ 161 µM) | 18.7 mm | 12.9 mm | 60.27 min | 52.22 min | 14.5 mm | 48.56 min | 45.65 min | 13.8 mm | 28.8% | 63.98 min | 7.06 mm | 66.22 min | 31 µg/mL (≈ 113 µM) | 15 mm | zone of inhibition at 50 µg/mL (Escherichia coli [24]): 8.16 mm; zone of inhibition at 25 µg/mL (Pseudomonas aeruginosa [14]): 8.1 mm; zone of inhibition at 25 µg/mL (Escherichia coli [25]): 8.72 mm; zone of inhibition at 50 µg/mL (Pseudomonas aeruginosa [16]): 10.1 mm; zone of inhibition at 100 µg/mL (Escherichia coli [26]): 10.2 mm; zone of inhibition at 25 µg/mL (Bacillus subtilis [19]): 11.5 mm
6 | CCCSc1ccc2[nH]c(NC(=O)OC)nc2c1 [ALBENDAZOLE] | – | – | – | – | – | – | – | – | 53.34 min | 50.38 min | – | 35.58 min | 30.57 min | – | – | 55.25 min | – | 60.36 min | – | – | –
7 | COc1ccc(-c2nc(NN)n(C)c(=O)c2C#N)cc1 | 10 mm | 32 µg/mL (≈ 118 µM) | 41 µg/mL (≈ 151 µM) | 8.14 mm | 13.6 mm | 56 µg/mL (≈ 206 µM) | 15.8 mm | 7.21 mm | 57.45 min | 47.23 min | 10.3 mm | 45.23 min | 42.6 min | 10.7 mm | 20.6% | 60.22 min | 8.32 mm | 62.32 min | 39 µg/mL (≈ 144 µM) | 17 mm | zone of inhibition at 50 µg/mL (Escherichia coli [24]): 7.71 mm; zone of inhibition at 25 µg/mL (Pseudomonas aeruginosa [14]): 5 mm; zone of inhibition at 25 µg/mL (Escherichia coli [25]): 6.28 mm; zone of inhibition at 50 µg/mL (Pseudomonas aeruginosa [16]): 6.96 mm; zone of inhibition at 100 µg/mL (Escherichia coli [26]): 7.49 mm; zone of inhibition at 25 µg/mL (Bacillus subtilis [19]): 9.26 mm
8 | C[C@@H]1[C@H](O)[C@@H](C)/C=C/C=C/C=C/C=C/C=C/C=C/C=C/[C@H](O[C@@H]2O[C@H](C)[C@@H](O)[C@H](N)[C@@H]2O)C[C@@H]2O[C@](O)(C[C@@H](O)C[C@@H](O)[C@H](O)CC[C@@H](O)C[C@@H](O)CC(=O)O[C@H]1C)C[C@H](O)[C@H]2C(=O)O [AMPHOTERICIN B] | 17.1 mm | – | – | 12.9 mm | – | – | 23.1 mm | – | – | – | – | – | – | 15.3 mm | – | – | 14.9 mm | – | – | 26.1 mm | –
